In ChEMBL document CHEMBL3272006, “Synthesis of some 1, 8- and 2, 8-disubstituted derivatives of adenosine cyclic 3', 5'-phosphate and their interaction with some enzymes of cAMP metabolism” (J Med Chem, 1976):

Assays:
Bos taurus = organism: Bos taurus; assay: Ratio of Ka for cAMP to Ka for compound for bovine brain protein kinase in presence of 0.5 nmol [32P]ATP-gamma by liquid scintillation spectrometer
Oryctolagus cuniculus = organism: Oryctolagus cuniculus; assay: Activity of rabbit kidney PDE assessed as enzyme-mediated compound hydrolysis after 10 to 60 mins by colorimetric assay relative to cAMP; format: tissue-based
Outline: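 Rabbit kidney enzyme; 0.60 ml mix with 3.0 µmol cyclic nucleotide (5 mM), 3.0 µmol Tris HCl pH 7.5, 6 µmol MgCl2, 0.1–0.3 mg protein. Incubated usually 10–60 min, stopped by heating, bacterial alkaline phosphatase added, released phosphate read colorimetrically. Rate expressed relative to cAMP hydrolysis (nmol 5'-AMP per min).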

[1] = Inhibition of rabbit lung PDE assessed as inhibition 8-[3H]-cAMP substrate hydrolysis; parameters: species or system Oryctolagus cuniculus; conditions: read-out: I50
Outline: (§1)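 Beef heart or rabbit lung enzyme; 0.5 ml with 25 µmol Tris HCl pH 7.5, 5 µmol MgCl2, 20–200 µg protein, 80 pmol 8-[3H]cAMP, varying inhibitor levels. Times set by pilot runs. Heat stop, snake venom 5'-nucleotidase converts product to nucleoside, unreacted cyclic nucleotide bound to Dowex-1, nucleoside radioactivity counted. Nucleotidase interference checked with [14C]-5'-AMP.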

[2] = Inhibition of bovine heart PDE assessed as inhibition 8-[3H]-cAMP substrate hydrolysis; parameters: species or system Bos taurus; conditions: read-out: I50; outline: as §1

Row | Ratio (Bos taurus) | fold change (FC) (Oryctolagus cuniculus) | IC50 [1] [µM] | IC50 [2] [µM] | Compound
1 | 0.45 | 0.16 | 67 | 50 | Cc1nc(N)c2nc(N=[N+]=[N-])n([C@@H]3O[C@@H]4COP(=O)(O)O[C@H]4[C@H]3O)c2n1
2 | 2.9 | < 0.05 | 40 | – | Nc1ncnc2c1nc(Br)n2[C@@H]1O[C@@H]2COP(=O)(O)O[C@H]2[C@H]1O
3 | 1.1 | < 0.05 | 9.5 | 7.1 | CCCCc1nc(N)c2nc(SCc3ccccc3)n([C@@H]3O[C@@H]4COP(=O)(O)O[C@H]4[C@H]3O)c2n1
4 | 2.3 | 0.05 | 33 | 5 | Cc1nc(N)c2nc(Sc3ccc(Cl)cc3)n([C@@H]3O[C@@H]4COP(=O)(O)O[C@H]4[C@H]3O)c2n1
5 | 2.1 | < 0.05 | 53 | 17 | Nc1ncnc2c1nc(SCc1ccccc1)n2[C@@H]1O[C@@H]2COP(=O)(O)O[C@H]2[C@H]1O
6 | 3.4 | 0.15 | 25 | 30 | Cc1nc(N)c2nc(Br)n([C@@H]3O[C@@H]4COP(=O)(O)O[C@H]4[C@H]3O)c2n1
7 | 0.45 | 0.33 | 35 | 50 | Nc1c2ncn([C@@H]3O[C@@H]4COP(=O)(O)O[C@H]4[C@H]3O)c2nc[n+]1[O-]
8 | 0.66 | < 0.05 | 17 | 11 | CCCCc1nc(N)c2nc(Br)n([C@@H]3O[C@@H]4COP(=O)(O)O[C@H]4[C@H]3O)c2n1
9 | 0.68 | < 0.05 | 80 | 43 | [N-]=[N+]=Nc1nc2c(N)ncnc2n1[C@@H]1O[C@@H]2COP(=O)(O)O[C@H]2[C@H]1O
10 | 2.2 | < 0.05 | 11 | 5 | CCCCc1nc(N)c2nc(Sc3ccc(Cl)cc3)n([C@@H]3O[C@@H]4COP(=O)(O)O[C@H]4[C@H]3O)c2n1
11 | 0.15 | < 0.05 | 400 | 59 | Nc1c2nc(Br)n([C@@H]3O[C@@H]4COP(=O)(O)O[C@H]4[C@H]3O)c2nc[n+]1[O-]
12 | 0.16 | 0.83 | 1.6 | 1.1 | Cc1nc(N)c2ncn([C@@H]3O[C@@H]4COP(=O)(O)O[C@H]4[C@H]3O)c2n1
13 | 0.46 | 0.64 | 3 | 10 | CCCCc1nc(N)c2ncn([C@@H]3O[C@@H]4COP(=O)(O)O[C@H]4[C@H]3O)c2n1
14 | 0.012 | 0.16 | 65 | 80 | Cn1cnc2c(ncn2[C@@H]2O[C@@H]3COP(=O)(O)O[C@H]3[C@H]2O)c1=N
15 | 0.95 | 0.05 | 9.5 | 4.3 | Cc1nc(N)c2nc(SCc3ccccc3)n([C@@H]3O[C@@H]4COP(=O)(O)O[C@H]4[C@H]3O)c2n1
16 | 1.3 | – | 61 | 67 | Cn1cnc2c(nc(SCc3ccccc3)n2[C@@H]2O[C@@H]3COP(=O)(O)O[C@H]3[C@H]2O)c1=N
17 | 18 | < 0.05 | 200 | – | Nc1ncnc2c1nc(Sc1ccc(Cl)cc1)n2[C@@H]1O[C@@H]2COP(=O)(O)O[C@H]2[C@H]1O
